Measured values as given in ChEMBL document CHEMBL4842351, “Synthesis and evaluation of novel and potent protease activated receptor 4 (PAR4) antagonists based on a quinazolin-4(3H)-one scaffold” (Eur J Med Chem, 2021).
Calls of active or inactive are those of the source. The rule behind the calls is not given here.

Tests used:
[1] = Metabolic stability in rat liver microsomes assessed as intrinsic clearance incubated for 60 mins by LC-MS/MS analysis; type: ADME, Microsome; settings: 1 h
Method in brief: (§1)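 Human, rat or mouse liver microsomes in potassium phosphate buffer at pH ~7.4, warmed to 37 °C with compound (DMSO stock diluted in acetonitrile). Reaction started with NADPH; no-NADPH negative controls. Aliquots taken at 0 and 60 min, quenched in ice-cold acetonitrile with internal standard, and parent measured by LC/MS/MS. t1/2 = 0.693/k from ln concentration vs time; CLint derived from t1/2. Triplicate; mean ± SD.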

[2] = Cytotoxicity against HEK293T cells assessed as cell viability at 1 uM incubated for 48 hrs by CCK-8 assay; type: cell-based, HEK-293T; settings: human, read-out: Activity
Method in brief: (§2)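 HEK293 cells in exponential growth, 4000/well, left to adhere overnight, then exposed to three compound concentrations for 48 h. Equal-volume DMSO served as control. CCK-8 added for 2 h at 37 °C in the dark, absorbance read at 450 nm. Viability = OD sample/OD control × 100; mean ± SD, n=3.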

Platelet [3] = assay: Antiplatelet activity against ADP-induced human platelet aggregation in platelet in platelet rich plasma assessed as inhibition of platelet aggregation at 10 uM by photo-turbidimetry method; type: functional, cell-based
Method in brief: (§3)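 Human PRP prepared as for the aggregation assay and adjusted to 3×10⁸/mL. Compound preincubated for 5 min at 37 °C, then aggregation triggered by AYPGKF, SFLLRN, collagen, ADP or U46619. Maximum percent inhibition taken from 5 min light-transmittance traces. Mean ± SD, n=3.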

[4] = Metabolic stability in mouse liver microsomes assessed as half life incubated for 60 mins by LC-MS/MS analysis; type: ADME, Microsome; method in brief: as §1
[5] = molecular target: T1, Proteinase-activated receptor 2 (Homo sapiens, UniProt P55085); assay: Antagonist activity at human PAR2 expressed in Ga15-HEK293 cells assessed as reduction in PAR2 AP 2-furoyl-LIGRLO-NH2-induced cytosolic calcium incubated for 24 hrs by FLIPR - calcium mobilization assay; type: functional, cell-based
T1 sequence (P55085 whole entry): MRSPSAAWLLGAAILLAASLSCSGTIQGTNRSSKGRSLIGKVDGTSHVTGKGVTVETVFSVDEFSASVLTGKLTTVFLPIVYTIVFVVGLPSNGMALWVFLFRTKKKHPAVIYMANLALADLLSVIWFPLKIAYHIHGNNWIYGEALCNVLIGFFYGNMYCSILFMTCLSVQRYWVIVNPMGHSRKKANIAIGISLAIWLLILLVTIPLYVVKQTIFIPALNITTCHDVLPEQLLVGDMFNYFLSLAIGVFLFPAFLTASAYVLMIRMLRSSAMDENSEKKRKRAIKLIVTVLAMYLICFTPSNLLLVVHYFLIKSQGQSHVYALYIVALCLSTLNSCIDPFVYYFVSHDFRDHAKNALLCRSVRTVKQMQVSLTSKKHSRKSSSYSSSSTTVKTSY
Method in brief: (§4)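 HEK293/Gα15 cells stably expressing human PAR1, PAR2 or PAR4, seeded at 45,000 cells/well and grown for 24 h at 37 °C, 5% CO₂. Cells loaded with calcium dye for 60 min at 37 °C in the dark. Compounds diluted from DMSO in HBSS and preincubated in the dark at room temperature. Agonists: SFFLRR (PAR1), 2-furoyl-LIGRLO-NH₂ (PAR2), AYPGKF-NH₂ (PAR4). Fluorescence read on FLIPR; 10-point half-log curves; mean of ≥2 determinations.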

[6] = Cytotoxicity against HEK293T cells assessed as cell viability at 10 uM incubated for 48 hrs by CCK-8 assay; type: cell-based, HEK-293T; settings: human, read-out: Activity; method in brief: as §2
[7] = Metabolic stability in human liver microsomes assessed as half life incubated for 60 mins by LC-MS/MS analysis; type: ADME, Microsome
Platelet [8] = assay: Antiplatelet activity against collagen-induced human platelet aggregation in platelet in platelet rich plasma assessed as inhibition of platelet aggregation at 10 uM by photo-turbidimetry method; type: functional, cell-based; method in brief: as §3
[9] = Metabolic stability in mouse liver microsomes assessed as intrinsic clearance incubated for 60 mins by LC-MS/MS analysis; type: ADME, Microsome; settings: 1 h; method in brief: as §1
Platelet [10] = assay: Antiplatelet activity against AYPGKF-NH2-induced human platelet in platelet rich plasma assessed as inhibition of platelet aggregation at 10 uM by photo-turbidimetry method; type: functional, cell-based; method in brief: as §3
Platelet [11] = assay: Antiplatelet activity against U46619-induced human platelet aggregation in platelet in platelet rich plasma assessed as inhibition of platelet aggregation at 10 uM by photo-turbidimetry method; type: functional, cell-based; method in brief: as §3
[12] = Metabolic stability in human liver microsomes assessed as intrinsic clearance incubated for 60 mins by LC-MS/MS analysis; type: ADME, Microsome; settings: 1 h
Platelet [13] = assay: Antiplatelet activity against SFLLRN-NH2-induced human platelet in platelet rich plasma assessed as inhibition of platelet aggregation at 10 uM by photo-turbidimetry method; type: functional, cell-based; method in brief: as §3
[14] = molecular target: T2, Proteinase-activated receptor 1 (Homo sapiens, UniProt P25116); assay: Antagonist activity at human PAR1 expressed in Ga15-HEK293 cells assessed as reduction in PAR1 AP SFFLRR-NH2-induced cytosolic calcium incubated for 24 hrs by FLIPR - calcium mobilization assay; type: functional, cell-based; method in brief: as §4
T2 sequence (P25116 whole entry): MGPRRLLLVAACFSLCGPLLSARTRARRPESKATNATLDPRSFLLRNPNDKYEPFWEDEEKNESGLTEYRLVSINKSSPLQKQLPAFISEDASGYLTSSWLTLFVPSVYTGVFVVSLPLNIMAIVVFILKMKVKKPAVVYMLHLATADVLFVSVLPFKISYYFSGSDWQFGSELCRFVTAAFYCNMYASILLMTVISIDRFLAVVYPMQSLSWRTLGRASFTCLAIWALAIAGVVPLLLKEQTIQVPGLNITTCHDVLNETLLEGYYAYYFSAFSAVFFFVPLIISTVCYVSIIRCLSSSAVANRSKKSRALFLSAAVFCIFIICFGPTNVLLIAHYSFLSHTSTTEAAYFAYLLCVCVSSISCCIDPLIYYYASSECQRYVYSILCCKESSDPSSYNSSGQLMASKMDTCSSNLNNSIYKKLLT

[15] = Metabolic stability in rat liver microsomes assessed as half life incubated for 60 mins by LC-MS/MS analysis; type: ADME, Microsome; method in brief: as §1
[16] = molecular target: T3, Proteinase-activated receptor 4 (Homo sapiens, UniProt Q96RI0); assay: Antagonist activity at human PAR4 expressed in Ga15-HEK293 cells assessed as reduction in PAR4 AP AYPGKF-NH2-induced cytosolic calcium incubated for 24 hrs by FLIPR - calcium mobilization assay; type: functional, cell-based; method in brief: as §4
T3 sequence (Q96RI0 whole entry): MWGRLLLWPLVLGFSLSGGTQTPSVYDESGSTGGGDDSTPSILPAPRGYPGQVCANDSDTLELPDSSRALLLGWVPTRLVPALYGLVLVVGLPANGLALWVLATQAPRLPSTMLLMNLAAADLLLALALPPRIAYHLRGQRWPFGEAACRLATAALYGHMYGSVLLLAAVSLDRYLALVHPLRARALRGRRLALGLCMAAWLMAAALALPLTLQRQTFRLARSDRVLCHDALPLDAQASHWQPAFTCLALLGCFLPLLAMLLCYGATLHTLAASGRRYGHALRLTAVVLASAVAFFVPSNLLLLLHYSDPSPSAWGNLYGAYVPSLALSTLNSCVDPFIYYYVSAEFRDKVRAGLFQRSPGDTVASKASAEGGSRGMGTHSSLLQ

[17] = Cytotoxicity against HEK293T cells assessed as cell viability at 20 uM incubated for 48 hrs by CCK-8 assay; type: cell-based, HEK-293T; settings: human, read-out: Activity; method in brief: as §2

- CLH [1]: 78.1 mL/min/g
- half-life [4]: 282 min
- IC50 [5]: > 1 µM
- half-life [7]: 42.6 min
- CLH [9]: 19.3 mL/min/g
- CLH [12]: 36.6 mL/min/g
- IC50 [14]: > 3.16 µM
- half-life [15]: 31.9 min
- IC50 [16]: 0.00053 µM
SMILES: COc1cc(Cl)c2nc(-c3cc(C)cc4c(=O)n(C)cnc34)sc2c1
- viability at 48 h, 1 µM [2]: 91.3%
- Activity (Platelet [3]): inactive
- viability at 48 h, 10 µM [6]: 73.7%
- Activity (Platelet [8]): inactive
- Activity (Platelet [10]): Active
- Activity (Platelet [11]): inactive
- Activity (Platelet [13]): inactive
- viability at 48 h, 20 µM [17]: 59.3%
